Measured values: ChEMBL document CHEMBL1156303, “Synthesis and SAR of N-(4-(4-alklylpiperazin-1-yl)phenyl)benzamides as muscarinic acetylcholine receptor subtype 1 (M1) anatgonists” (Bioorg Med Chem Lett, 2010)

Legend:
[1] = molecular target: T1, Muscarinic acetylcholine receptor M2 (Homo sapiens, UniProt P08172); experiment: Antagonist activity at human muscarinic M2 receptor expressed in CHO-K1 cells coexpressing Gqi5 chimeric G-protein assessed as inhibition of acetylcholine-induced calcium mobilization; type: functional, cell-based
T1 sequence (P08172 whole entry): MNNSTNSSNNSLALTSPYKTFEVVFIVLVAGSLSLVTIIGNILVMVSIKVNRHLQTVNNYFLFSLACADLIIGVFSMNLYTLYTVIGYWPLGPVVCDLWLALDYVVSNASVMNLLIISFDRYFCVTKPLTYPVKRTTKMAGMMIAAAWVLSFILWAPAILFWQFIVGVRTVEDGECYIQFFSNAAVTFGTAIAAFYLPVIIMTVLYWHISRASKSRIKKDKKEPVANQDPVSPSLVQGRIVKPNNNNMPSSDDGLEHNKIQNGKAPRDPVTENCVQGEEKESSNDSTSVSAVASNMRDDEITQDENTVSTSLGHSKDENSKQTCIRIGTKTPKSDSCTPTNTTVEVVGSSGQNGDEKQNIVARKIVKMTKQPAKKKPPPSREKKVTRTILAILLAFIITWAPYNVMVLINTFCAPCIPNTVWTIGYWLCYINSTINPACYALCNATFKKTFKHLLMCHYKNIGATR
Outline: (§1)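 Stable muscarinic cell lines (hM2 and hM4 stably transfected with Gqi5 chimera) plated overnight, then loaded with 2 µM Fluo-4 AM in HBSS with 20 mM HEPES and 2.5 mM probenecid, pH 7.4, for 45 min at 37°C. Dye replaced with assay buffer. Cells pre-incubated with compound at 10 µM or across a concentration-response curve, then challenged with sub-maximal acetylcholine or carbachol. Read-out: calcium mobilization.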

[2] = molecular target: T2, Muscarinic acetylcholine receptor M4 (Homo sapiens, UniProt P08173); experiment: Antagonist activity at human muscarinic M4 receptor expressed in CHO-K1 cells coexpressing Gqi5 chimeric G-protein assessed as inhibition of acetylcholine-induced calcium mobilization; type: functional, cell-based; outline: as §1
T2 sequence (P08173 whole entry): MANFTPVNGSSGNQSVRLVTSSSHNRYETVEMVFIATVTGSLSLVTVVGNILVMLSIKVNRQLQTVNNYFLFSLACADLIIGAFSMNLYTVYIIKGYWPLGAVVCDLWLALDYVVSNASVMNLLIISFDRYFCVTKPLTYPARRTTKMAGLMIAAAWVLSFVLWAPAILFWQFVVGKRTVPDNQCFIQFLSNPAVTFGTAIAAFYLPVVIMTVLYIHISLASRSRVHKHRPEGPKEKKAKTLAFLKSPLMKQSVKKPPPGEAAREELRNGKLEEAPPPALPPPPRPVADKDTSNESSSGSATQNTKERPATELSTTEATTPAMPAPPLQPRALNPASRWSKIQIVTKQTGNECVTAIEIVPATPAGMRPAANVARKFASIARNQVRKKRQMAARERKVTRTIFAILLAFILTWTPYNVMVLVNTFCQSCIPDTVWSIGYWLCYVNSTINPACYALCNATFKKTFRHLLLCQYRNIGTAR

[3] = molecular target: T3, Muscarinic acetylcholine receptor M5 (Homo sapiens) (UniProt P08912); experiment: Antagonist activity at human muscarinic M5 receptor expressed in CHO-K1 cells assessed as inhibition of acetylcholine-induced calcium mobilization at 10 uM; type: functional, cell-based
T3 sequence (whole entry): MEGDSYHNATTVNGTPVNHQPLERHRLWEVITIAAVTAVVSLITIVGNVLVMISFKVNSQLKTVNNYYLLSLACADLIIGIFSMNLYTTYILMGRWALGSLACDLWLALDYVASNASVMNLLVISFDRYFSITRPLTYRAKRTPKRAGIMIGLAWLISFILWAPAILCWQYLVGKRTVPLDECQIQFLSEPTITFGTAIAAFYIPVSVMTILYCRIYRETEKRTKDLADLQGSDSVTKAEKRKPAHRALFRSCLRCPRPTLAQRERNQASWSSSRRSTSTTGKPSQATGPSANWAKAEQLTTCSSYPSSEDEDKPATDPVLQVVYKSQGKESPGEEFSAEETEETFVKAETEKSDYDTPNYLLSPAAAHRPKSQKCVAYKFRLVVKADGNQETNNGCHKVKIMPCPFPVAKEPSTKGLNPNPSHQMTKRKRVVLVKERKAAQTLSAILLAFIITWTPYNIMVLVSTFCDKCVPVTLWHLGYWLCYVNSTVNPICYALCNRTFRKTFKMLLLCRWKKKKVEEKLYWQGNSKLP

[4] = molecular target: T4, Muscarinic acetylcholine receptor M1 (Homo sapiens, UniProt P11229); experiment: Antagonist activity at human muscarinic M1 receptor expressed in CHO-K1 cells assessed as inhibition of acetylcholine-induced calcium mobilization; type: functional, cell-based
T4 sequence (P11229 whole entry): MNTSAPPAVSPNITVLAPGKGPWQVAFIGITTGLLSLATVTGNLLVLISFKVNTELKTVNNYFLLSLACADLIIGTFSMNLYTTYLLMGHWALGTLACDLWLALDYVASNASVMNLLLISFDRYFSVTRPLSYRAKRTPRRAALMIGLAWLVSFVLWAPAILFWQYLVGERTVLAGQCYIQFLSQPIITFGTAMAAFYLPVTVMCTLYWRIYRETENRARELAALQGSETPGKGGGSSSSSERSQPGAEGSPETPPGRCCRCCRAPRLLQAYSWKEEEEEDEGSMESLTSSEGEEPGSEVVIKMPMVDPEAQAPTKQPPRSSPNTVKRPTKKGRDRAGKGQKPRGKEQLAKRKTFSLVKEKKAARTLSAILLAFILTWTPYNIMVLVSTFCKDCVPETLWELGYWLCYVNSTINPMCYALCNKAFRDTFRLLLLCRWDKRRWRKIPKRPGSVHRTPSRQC

[5] = molecular target: Muscarinic acetylcholine receptor M3 (Homo sapiens, UniProt P20309); experiment: Antagonist activity at human muscarinic M3 receptor expressed in CHO-K1 cells assessed as inhibition of acetylcholine-induced calcium mobilization; type: functional, cell-based
[6] = molecular target: T5, Muscarinic acetylcholine receptor M5 (Homo sapiens, UniProt P08912); experiment: Antagonist activity at human muscarinic M5 receptor expressed in CHO-K1 cells assessed as inhibition of acetylcholine-induced calcium mobilization; type: functional, cell-based
T5 sequence (P08912 whole entry): T3 sequence (whole entry)

[7] = Selectivity ratio of muscarinic M3 receptor over muscarinic M2 receptor

Chain of Muscarinic acetylcholine receptor M3 (P20309 whole entry): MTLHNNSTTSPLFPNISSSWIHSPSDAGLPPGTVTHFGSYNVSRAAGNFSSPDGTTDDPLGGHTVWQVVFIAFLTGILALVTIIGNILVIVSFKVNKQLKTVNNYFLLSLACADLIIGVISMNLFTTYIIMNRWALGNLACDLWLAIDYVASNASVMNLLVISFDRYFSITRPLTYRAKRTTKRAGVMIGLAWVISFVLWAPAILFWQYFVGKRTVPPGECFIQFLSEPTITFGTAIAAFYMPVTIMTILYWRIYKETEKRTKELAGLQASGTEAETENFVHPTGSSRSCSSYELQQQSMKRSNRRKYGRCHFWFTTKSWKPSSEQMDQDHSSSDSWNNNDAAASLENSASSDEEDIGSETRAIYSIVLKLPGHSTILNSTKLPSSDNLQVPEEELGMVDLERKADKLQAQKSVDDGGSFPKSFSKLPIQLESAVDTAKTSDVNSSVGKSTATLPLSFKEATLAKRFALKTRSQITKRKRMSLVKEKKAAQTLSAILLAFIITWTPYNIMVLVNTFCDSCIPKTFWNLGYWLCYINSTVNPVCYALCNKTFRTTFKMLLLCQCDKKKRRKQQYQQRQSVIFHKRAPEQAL

Row | SMILES | IC50 [1] | IC50 [2] | IC50 [3] | IC50 [4] | IC50 [5] | IC50 [6] | Selectivity ratio [7]
1 | CCN1CCN(c2ccc(NC(=O)c3cc(C(F)(F)F)cc(C(F)(F)F)c3)cc2Cl)CC1 | > 10 µM | 3.7 µM | 10 µM | 2.6 µM | > 10 µM | > 10 µM | 
2 | CCN1CCN(c2ccc(NC(=O)c3ccccc3Cl)cc2Cl)CC1 |  |  |  | 0.96 µM |  | 2.3 µM | 
3 | CCN1CCN(c2ccc(NC(=O)c3ccc(C)cc3)cc2Cl)CC1 | > 10 µM | > 10 µM |  | 2.9 µM | 3.7 µM | 6.9 µM | 
4 | Cc1ccc(N2C[C@@H]3[C@H](C2)[C@H]3NC(=O)C(O)(c2ccccc2)C2CCCCC2)cc1 (stereo partly specified) |  |  |  |  |  |  | 20
5 | CCN1CCN(c2ccc(NC(=O)c3ccccc3)cc2Cl)CC1 | > 10 µM | > 10 µM |  | 3.2 µM | > 10 µM | > 10 µM | 
6 | CCN1CCN(c2ccc(NC(=O)c3ccccc3OC)cc2Cl)CC1 |  |  |  | 0.82 µM | 5.6 µM | 1.3 µM | 
7 | CCN1CCN(c2ccc(NC(=O)c3ccc(OC)cc3)cc2Cl)CC1 |  |  |  | 3.2 µM | > 10 µM | > 10 µM | 

Further lines, with some results ahead:

Row | IC50 [1] | IC50 [2] | IC50 [3] | IC50 [4] | IC50 [5] | IC50 [6] | SMILES | Selectivity ratio [7]
8 | 2.7 µM | 1.5 µM |  | 0.49 µM | 4.2 µM | 4.1 µM | CCN1CCN(c2ccc(NC(=O)c3cc(C(F)(F)F)ccc3C(F)(F)F)cc2Cl)CC1 | 
9 | > 10 µM | > 10 µM |  | 4.7 µM | > 10 µM | > 10 µM | CCN1CCN(c2ccc(NC(=O)c3ccc(F)c(F)c3)cc2Cl)CC1 | 
10 | > 10 µM | 3.7 µM |  | 2.9 µM | 4.3 µM | 4.1 µM | CCN1CCN(c2ccc(NC(=O)c3cccc(C(F)(F)F)c3)cc2Cl)CC1 | 
11 |  |  |  | 0.35 µM | 3.7 µM | 0.83 µM | CCN1CCN(c2ccc(NC(=O)c3c(F)c(F)c(F)c(F)c3F)cc2Cl)CC1 | 
12 |  |  |  | 2.1 µM | > 10 µM | 3.5 µM | CCN1CCN(c2ccc(NC(=O)c3cccc(C)c3)cc2Cl)CC1 | 
